This is an account of results in ChEMBL document CHEMBL1944595, “1,4-diarylpiperazines and analogs as anti-tubercular agents: synthesis and biological evaluation” (Eur J Med Chem, 2012).

Molecules are shown by their SMILES.

The nature of assay [1]: Selectivity index, ratio of IC50 for human HepG2/C3A cells to MIC for Mycobacterium tuberculosis H37Rv. Format: functional. In a few lines: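 Selectivity index calculated as C3A neutral red NI50 (24 h) divided by the H37Rv luminometric MIC50.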
The nature of assay [2]: Cytotoxicity against human HepG2/C3A cells after 24 hrs by neutral red assay. Format: cell-based. In a few lines: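 C3A cells seeded at 40 000 per well and allowed to recover. Exposed 24 h at 37 °C, 5% CO2 to serial dilutions in DMEM + 10% FCS, tested from 10 to 0.1. Then 3 h neutral red uptake, extracted with ethanol/acetic acid, OD read at 530 nm with 620 nm reference. NI50 is the concentration reducing uptake by 50%.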

`CCCCCCCCNC(=N)c1ccc(N2CCN(c3ccccc3)CC2)cc1.Cl`: in assay [1], the “Selectivity Index” value is reported as 72.19. Moreover, 5.18 µM corresponded to half-maximal inhibition in assay [2] (IC50).
On the same counts, the results for `CCCCCCNC(=N)c1ccc(N2CCN(c3ccccc3)CC2)cc1.Cl` are 25.38 and 6.71 µM.
On the same counts, the results for `CCCCNC(=N)c1ccc(N2CCN(c3ccccc3)CC2)cc1.Cl` are 8.03 and 17.4 µM.
Take `CCCNC(=N)c1ccc(N2CCN(c3ccccc3)CC2)cc1.Cl`: the “Selectivity Index” value in assay [1] is recorded as 3.92. Also, in assay [2], the IC50 (commonly the concentration that inhibits the measured activity by half) is 27.5 µM.
On the same counts, the results for `CCCCCCCNC(=N)c1ccc(N2CCN(c3ccccc3)CC2)cc1.Cl` are 57.2 and 5.21 µM.
In the case of `CCCCCNC(=N)c1ccc(N2CCN(c3ccccc3)CC2)cc1.Cl`, the “Selectivity Index” value in assay [1] came to 9.39. For the same molecule, half-maximal inhibition in assay [2] (IC50) required 11.2 µM.
The matching figures for `CCNC(=N)c1ccc(N2CCN(c3ccccc3)CC2)cc1.Cl`: 3.49 and 41.7 µM.
On the same counts, the results for `CCCCCCCCCCCCNC(=N)c1ccc(N2CCN(c3ccccc3)CC2)cc1.Cl` are 107.52 and 5.61 µM.
On the same counts, the results for `Cl.N=C(N)c1ccc(N2CCN(c3ccccc3)CC2)cc1` are 2.26 and 66.9 µM.
Regarding `CNC(=N)c1ccc(N2CCN(c3ccccc3)CC2)cc1.Cl`, the “Selectivity Index” value in assay [1] is 4.45. The same molecule registered an IC50 in assay [2] of 71 µM.
